An excerpt weighted towards active compounds, which were near 2.3% of everything screened.
FN deposition inh: fibronectin deposition inhibition; inhibition, % at 12.6 µM; 350,000 compounds, 0.086% hits; AH1F fibroblasts, Alexa488-fibronectin deposition fluorescence, overnight; AID 743247;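 active means mean inhibition across replicates of 30% or more, regardless of how many single replicates reach that level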;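 further: positive control wells lacked labelled fibronectin entirely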
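Assay system: AH1F fibroblasts assembling fluorescent fibronectin matrix; Amount: 10000 AH1F cells per well; Buffer or medium: DMEM, 2% serum; Probe or stimulus: Alexa488-fibronectin, 24 nM final in well; Doses: single compound dose, delivered by pin transfer; Incubation: 1 h adhesion, overnight exposure; Measured by: fluorescence 485/525 nm; Read-out: fibronectin deposition inhibition.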
PAX8 inh HTS: lowers PAX8-driven luciferase in RMG-I cells. RMG-I TPO-luciferase reporter, SteadyGlo, 24 h. inhibition, % at 12.6 µM. 360,000 compounds, 1.2% hits. AID 652154;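 active means mean replicate inhibition at least 60% with every replicate also reaching 60%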;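 further: luciferase light reporting Pax8 driven TPO promoter activity; plate controls were median of neutral control wells for no effect and mitoxantrone controls for full effect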
EWS-Fli block: inhibitors of EWS/Fli oncoprotein transcriptional activity. A673 NR0B1-luciferase reporter, viability-normalised. inhibition, % at 12.6 µM. 350,000 compounds, 0.67% hits. AID 651661;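 active means mean inhibition of at least 50% after viability correction, with every replicate also passing that limit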;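 further: firefly luciferase signal divided by Alamar Blue viability fluorescence both relative to DMSO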
PGC1a acetyl inh: lowers PGC1a acetylation signal in U2OS cells. AlphaScreen anti-acetyl-lysine; with virally co-expressed GCN5 acetyltransferase. inhibition, % at 15.6 µM. 350,000 compounds, 0.17% hits. AID 651687;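 active means every replicate shows inhibition of at least 40%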;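 further: 0% = neutral control wells and 100% = positive control wells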
CFTR F508del cor: correctors of CFTR F508del function in bronchial epithelial cells; AID 720511; activity (quench increase), % at 7.58 µM; 350,000 compounds, 0.36% hits; CFBE cells, YFP halide quenching; stimulated with forskolin plus potentiator P3; % fluorescence drop versus neutral controls;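 active means mean added fluorescence quench of at least 8% versus neutral control, with both replicates also reaching 8%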;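 further: cells transiently co-express mutant CFTR-F508del with the halide-sensitive YFP; corrector assay measuring rescue of mutant channel to the surface after 24 h compound exposure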
Env fusion inh: inhibitors of HIV Env-mediated cell fusion. HeLa-JRFL Env/CEM21 cell fusion, luciferase. inhibition, % at 12.3 µM. 360,000 compounds, 1.1% hits. AID 651610;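 active means mean replicate inhibition score of at least 50 and every replicate individually at or above 50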;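 further: 0% = plate neutral controls and 100% = maraviroc near 300 nM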
An asterisk follows results filed as active; u = inconclusive; x = no result given; [ ] = another dose, or the depositor's remark.

SMILES | FN deposition inh | PAX8 inh HTS | EWS-Fli block | PGC1a acetyl inh | CFTR F508del cor | Env fusion inh
COc1ccc(S(=O)(=O)N(C)C[C@H]2Oc3ccc(NC(=O)Nc4ccc(C(F)(F)F)cc4)cc3CC(=O)N([C@H](C)CO)C[C@@H]2C)cc1 | x | 79* | -8 | 8 | 1 | 26[16.7 µM]
CCC1=NN=C(c2ccc(F)cc2)C(c2c[nH]c3ccccc23)N1O (stereo unspecified) | 2 | x | x | -6 | x | 103*
CC(Oc1ccc(Cl)cc1Cl)C(=O)NNC(=O)c1cccnc1 (stereo unspecified) | 7 | -1 | -8 | -1 | -2 | 3
Cc1ccc(S(=O)(=O)Nc2ccc3c(c2)C(=O)N([C@@H](C)CO)C[C@@H](C)[C@@H](CN(C)Cc2ccc(Cl)c(Cl)c2)OCCCC[C@@H](C)O3)cc1 | 1 | 96* | -15 | -13 | 4 | 30[16.7 µM]
CCCCCCCNC(=O)C1(CC2CC(c3cccc(Br)c3)=NO2)CCNCC1 (stereo unspecified) | 4 | 80* | 41 | -1 | -1 | 29
CC[C@@]1(C(=O)OC)N[C@H](CN(C)C(=O)Nc2ccc(C(F)(F)F)cc2)[C@@H]2C(=O)N(Cc3ccccc3)C(=O)[C@@H]21 | x | 11 | 3 | -2 | 3 | 85*
CC(=O)N(C)C[C@H]1Oc2cc(/C=C/c3ccccc3)ccc2S(=O)(=O)N([C@@H](C)CO)C[C@@H]1C | x | x | 7 | -11 | -2 | -4[16.7 µM]
COCC(=O)Nc1ccc2c(c1)[C@@H]1C[C@H](CC(=O)NC3CCCCC3)O[C@@H](CO)[C@@H]1O2 | 1 | -4 | -6 | -4 | -3 | 25[16.7 µM]
COc1ccc(S(=O)(=O)N2CCCCCC2)cc1NC(=O)CN(C)Cc1ccc2c(c1)OCO2 | 15 | 38 | 12 | -1 | 4 | 58*
Cc1ccc(NC(=O)Cc2ccc(Cl)cc2)cc1S(=O)(=O)N1CCCCCC1 | -4 | 26 | 19 | -11 | 0 | x
COc1ccc(NC(=O)Nc2ccc3c(c2)C(=O)N([C@H](C)CO)C[C@H](C)[C@@H](CN(C)Cc2ccccc2)O3)cc1 | x | 2 | -3 | -2 | 4 | -7[16.7 µM]
C[C@@H]1CN([C@@H](C)CO)C(=O)c2cc(NC(=O)c3ccncc3)ccc2O[C@@H](C)CCCCO[C@@H]1CN(C)C(=O)C1CCCCC1 | x | -11 | -6 | 3 | -1 | 18[16.7 µM]
Cc1ccc2nc(C)cc(Nc3ccc([N+](=O)[O-])cc3)c2c1 | 0 | 96* | 40 | -11 | -7 | 16
COc1ccc(OCC(=O)NNC(=O)CCc2ccccc2)cc1 | -13 | -10 | -3 | 5 | 9.8* | 2
COc1cc2c(cc1NC(=O)C(Cl)Cl)-c1ccc(NC(=O)C(Cl)Cl)cc1C2 | 7 | 79* | 23 | x | -2 | -178
COc1ccc(CN(C)C[C@H]2OCCCC[C@@H](C)Oc3ccc(NC(=O)Nc4cccc5ccccc45)cc3C(=O)N([C@@H](C)CO)C[C@H]2C)cc1 | x | 10 | u | -4 | -1 | -4[16.7 µM]
O=C(c1ccc(Br)cc1)C(CN1CCOCC1)c1ccccc1 (stereo unspecified) | 34* | 39 | 41 | x | 0 | -38
CC(C)C#Cc1ccc([C@H]2[C@@H](C#N)N(C(=O)CN(C)C)[C@@H]2CO)cc1 | 0 | 10 | 0 | 10 | 4 | -33[16.7 µM]
O=C(Cc1cccnc1)N1CC[C@@H]2[C@@H](CO)Nc3ccc(C#Cc4ccccc4F)cc3[C@@H]21 | 19 | x | x | 3 | 2 | x
CN1C(=O)c2cc(NC(=O)Cc3cccs3)ccc2OC[C@@H]2O[C@H](CC(=O)NCC3CC3)CC[C@H]21 | 0 | 16 | -2 | -4 | 2 | -5[16.7 µM]
O=C([C@@H]1[C@@H](CO)[C@@H]2Cn3c(ccc(-c4ccccc4F)c3=O)[C@H]1N2C(=O)C1CC1)N1CCOCC1 | x | -12 | 2 | x | -1 | x
C[C@H](CO)N1C[C@H](C)[C@@H](CN(C)Cc2ccc(C(F)(F)F)cc2)OCCCC[C@H](C)Oc2ccc(NS(=O)(=O)c3cccs3)cc2C1=O | x | 71* | 14 | -13 | 1 | -10[16.7 µM]
CC(Sc1ncnc2ccccc12)C(=O)Nc1ccc2c(c1)OCCO2 (stereo unspecified) | 1 | 63* | x | x | x | 31
C[C@@H]1CCCCO[C@@H](CN(C)Cc2ccc(Cl)c(Cl)c2)[C@H](C)CN([C@@H](C)CO)C(=O)c2cc(NS(=O)(=O)c3ccc(Cl)cc3)ccc2O1 | 0 | 104* | 9 | -22 | 0 | -25[16.7 µM]

Compound activity: PubChem, Broad Institute
